Compound activity: PubChem, several laboratories
GPR7 antagonist – GPR7 receptor antagonists, primary screen, cell-based, fluorescence, single concentration. inhibition, % at 4.4 µM. 1.1% of 290,000 active. GPR7-expressing cells, fluorescence antagonist assay; in the data active = inhibition above about 16%, passing the limit was not always enough;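 note: cells stimulated with the agonist NPW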
Target sequence (P48145 whole entry, looked up): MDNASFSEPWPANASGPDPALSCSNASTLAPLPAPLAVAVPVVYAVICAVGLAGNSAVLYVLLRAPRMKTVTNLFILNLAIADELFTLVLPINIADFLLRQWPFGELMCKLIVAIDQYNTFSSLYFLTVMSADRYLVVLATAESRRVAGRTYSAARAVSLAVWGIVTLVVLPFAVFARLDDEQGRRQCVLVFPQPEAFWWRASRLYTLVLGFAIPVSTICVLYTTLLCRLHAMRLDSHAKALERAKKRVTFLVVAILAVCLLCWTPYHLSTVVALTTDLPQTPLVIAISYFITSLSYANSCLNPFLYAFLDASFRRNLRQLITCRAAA
NS3 helicase inh – inhibitors of HCV NS3 helicase, primary screen, biochemical, Cy5 molecular beacon fluorescence | Hepatitis C virus NS3 helicase | NS3 helicase DNA unwinding | inhibition, % at 10.9 µM | 0.56% of 290,000 active | AID 1800, 2009;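 active = inhibition above the mean of all tested compounds plus 3 SD, set per campaign, cut at about 35% in these data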
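assay system = NS3 helicase fragment of HCV | buffer or medium = MOPS pH 6.5, MgCl2, DTT, Tween20, BSA | timing = 60 min unwinding reaction at 25 °C after ATP addition | signal = Cy5 beacon fluorescence read at start and 1 h | read-out basis = % inhibition of unwinding | control set = low DMSO, high thioflavine S at 110 µM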
HCV core dimer – inhibitors of HCV core protein dimerization, primary screen, biochemical, TR-FRET, high-throughput. TR-FRET GST/Flag-core106 dimerization, 1536-well. inhibition, % at 5 µM. 0.33% of 300,000 active;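 active = inhibition above the mean of all tested compounds plus 3 SD, set per screening campaign, cut at about 45% in these data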
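System: GST-tagged and Flag-tagged HCV core protein residues 1-106 / Input: core106 proteins, GST 13.5 nM and Flag 17 nM / Buffer or medium: KF-containing HEPES buffer, pH 7.45, DTT, CHAPS, BSA / Probe or stimulus: Eu-anti-GST and XL665-anti-Flag labelled anti-tag antibodies / Schedule: 4 h, 22.5 °C incubation / Technique: TR-FRET 671 and 617 nm emission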
pCIP destab – p/CIP-EGFP fusion destabilizers, primary screen, fluorescence, F442A cells; decrease of EGFP signal, % at 10 µM; 0.01% of 290,000 active; 16 h; Q05BA5; AID 1984, 2009;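 active = EGFP signal decrease of at least 30% at 10 µM or well 3 SD below plate mean, unless failing retest; inactive = the rest, including hits failing retest or dose response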
DNA FID counter-1 – compounds displacing fluorescent DNA intercalator, primary screen, artefact control for HCV NS3 helicase inhibitor project, biochemical, FID fluorescence; DNA fluorescent intercalator displacement; inhibition, % at 7.9 µM; 0.17% of 290,000 active;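 note: higher means more ethidium bromide displaced from hairpin DNA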
NS3 hel confirm – HCV NS3 helicase inhibitors, retest, confirmation, biochemical, Cy5 molecular beacon fluorescence, triplicate. 31% of 1,600 active. shares compounds with NS3 helicase inh. NS3 helicase DNA unwinding. AID 1943, 2009. inhibition, % at 10.9 µM;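 active = inhibition above the mean of all tested compounds plus 3 SD, cutoff set per campaign, cut at about 36% in these data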
DNA FID counter-2 – compounds displacing fluorescent DNA intercalator, artefact control for HCV NS3 helicase inhibitor project, biochemical, FID fluorescence, triplicate. AID 1945, 2009. shares compounds with NS3 helicase inh. 4% of 1,600 active. inhibition, % at 7.9 µM. DNA fluorescent intercalator displacement;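 note: higher means more displacement of ethidium bromide from the DNA hairpin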
Hits are given with their value. Only some compounds are listed: those with a hit (about 1.9% of all), similar ones and a draw of the others. Cut-off read from the data, not from the text of the source, unless noted: active = inhibition above about 37%; inactive = the rest.

How did Cc1c(C(=O)O)sc2nc(/C=C/c3cccc(F)c3)[nH]c(=O)c12 do in these assays?
GPR7 antagonist: inactive; NS3 helicase inh: 63; HCV core dimer: inactive; pCIP destab: inactive; DNA FID counter-1: inactive; NS3 hel confirm: inactive; DNA FID counter-2: inactive

What do the screens show for `CCS(=O)(=O)C1=NN2C(=N)/C(=C\c3ccc(OCCOc4cccc(OC)c4)c(OC)c3)C(=O)N=C2S1`?
GPR7 antagonist: inactive; NS3 helicase inh: 46; HCV core dimer: inactive; pCIP destab: inactive; DNA FID counter-1: inactive; NS3 hel confirm: 63; DNA FID counter-2: inactive

Results for Cc1ccc(-n2c(C)cc(C(=O)NS(=O)(=O)c3ccc(C)cc3)c2C)cc1 ?
GPR7 antagonist: inactive; NS3 helicase inh: 39; HCV core dimer: inactive; pCIP destab: inactive; DNA FID counter-1: inactive; NS3 hel confirm: 43; DNA FID counter-2: inactive

Results for Cn1cc(C(=O)Nc2ccc(Cl)c(Cl)c2)cn1 ?
HCV core dimer: inactive

Results for C=CCSC1=N/C(=C\c2cc(OCC)c(OC(C)=O)c([N+](=O)[O-])c2)C(=O)S1 ?
GPR7 antagonist: inactive; NS3 helicase inh: 50; HCV core dimer: inactive; pCIP destab: inactive; DNA FID counter-1: inactive; NS3 hel confirm: 92; DNA FID counter-2: inactive

How did CC(=O)c1ccc(N2CCN(C(=S)Nc3cc(C)ccc3C)CC2)cc1 do in these assays?
GPR7 antagonist: inactive; NS3 helicase inh: inactive; HCV core dimer: inactive; pCIP destab: inactive; DNA FID counter-1: inactive

How did COc1ccc(/C=C2/S/C(=N/S(=O)(=O)Cc3ccccc3)NC2=O)cc1OC do in these assays?
GPR7 antagonist: inactive; NS3 helicase inh: 42; HCV core dimer: inactive; pCIP destab: inactive; DNA FID counter-1: inactive; NS3 hel confirm: 57; DNA FID counter-2: inactive

How did CCC(=O)NN1CCN(c2ccncc2S(=O)(=O)N2CCCCC2)CC1 do in these assays?
GPR7 antagonist: inactive; NS3 helicase inh: inactive; HCV core dimer: inactive; pCIP destab: inactive; DNA FID counter-1: inactive

What do the screens show for `Cc1cccc(NC(=O)/C=C/c2cccs2)n1`?
GPR7 antagonist: inactive; NS3 helicase inh: 67; HCV core dimer: inactive; pCIP destab: inactive; DNA FID counter-1: inactive; NS3 hel confirm: inactive; DNA FID counter-2: inactive

What do the screens show for `Cc1cccc(-c2nc3ccccc3c(=O)n2NC(=S)N(C)C)c1`?
GPR7 antagonist: inactive; NS3 helicase inh: 39; HCV core dimer: inactive; pCIP destab: inactive; DNA FID counter-1: inactive; NS3 hel confirm: inactive; DNA FID counter-2: inactive

How did Cc1ccc(Nc2cccccc2=O)cc1 do in these assays?
GPR7 antagonist: inactive; NS3 helicase inh: 45; HCV core dimer: inactive; pCIP destab: inactive; DNA FID counter-1: inactive; NS3 hel confirm: inactive; DNA FID counter-2: inactive

How did CCOC(=O)N1CCC(N2Cc3cccc(C(=O)Nc4ccccc4OC)c3C2=O)CC1 do in these assays?
GPR7 antagonist: inactive; NS3 helicase inh: inactive; HCV core dimer: inactive; pCIP destab: inactive; DNA FID counter-1: inactive

Results for O=C(Nc1ccc(Nc2ccncc2)cc1)c1ccc(Nc2ccnc3ccc([N+](=O)[O-])cc23)cc1 ?
GPR7 antagonist: inactive; NS3 helicase inh: 53; pCIP destab: inactive; DNA FID counter-1: 39; NS3 hel confirm: 78; DNA FID counter-2: 103

How did Cc1ccc(C(=O)NCCN2C3=NC[C@H](C)N3C[C@H]2Cc2ccc(O)cc2)cc1Br do in these assays?
GPR7 antagonist: inactive; NS3 helicase inh: inactive; HCV core dimer: inactive; pCIP destab: inactive; DNA FID counter-1: inactive
